Results reported in ChEMBL document CHEMBL1649147, “Antistaphylococcal activity of dihydrophthalazine antifolates, a family of novel antibacterial drugs” (2009).
In brackets after ≈: the same amount, converted by molar mass.

Tests used:
Format in all cases: functional
[1] = tested on: Staphylococcus epidermidis; experiment: Antibacterial activity against coagulase-negative Staphylococcus epidermidis 345 assessed as change in MIC by agar dilution method after serial passages in the absence of antibiotic relative to control
In short: (§1)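 After drug-selective serial passage, selected clones were passaged 10 times in antibiotic-free MHB. MICs were then redetermined, and the change is expressed as log2 dilution steps.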

[2] = tested on: Staphylococcus aureus; experiment: Antibacterial activity against Staphylococcus aureus ATCC 43300 assessed as change in MIC by agar dilution method after serial passages in presence of antibiotic relative to control
In short: (§2)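 Serial passage under drug. Inoculum was ~1 × 10^6 CFU/ml from overnight MHA growth, in 1 ml MHB at 35°C for 24 h. Drug ranged from 4 log2 steps above to 3 log2 steps below the MIC. […] MIC change is given as log2 steps.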

[3] = tested on: Staphylococcus aureus; experiment: Antibacterial activity against methicillin-susceptible Staphylococcus aureus ATCC 29213 after 50 passages by agar dilution method; conditions: ATCC29213
In short: (§3)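 Daily serial passage for up to 50 days at 35°C for 24 h in 1 ml MHB. […] Each transfer used 10 µl from the tube nearest the MIC (1–2 dilutions below) with the same turbidity as the drug-free control. […] MICs were measured by agar dilution, with changes given as log2 steps.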

[4] = tested on: Staphylococcus aureus; experiment: Antibacterial activity against Tmp-susceptible Staphylococcus aureus by agar dilution method
In short: (§4)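 MICs by agar dilution on Mueller-Hinton agar following CLSI guidelines. S. aureus ATCC 29213 and E. faecalis ATCC 29212 were run as quality controls with each set, and test-strain MICs were kept only if control MICs fell within acceptable ranges.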

[5] = tested on: Staphylococcus epidermidis; experiment: Antibacterial activity against methicillin-resistant coagulase-negative Staphylococcus epidermidis 197 by broth macrodilution method
[6] = tested on: Staphylococcus epidermidis; experiment: Antibacterial activity against coagulase-negative Staphylococcus epidermidis 225 after 10 passages in MBH without antibiotic by agar dilution method; in short: as §1
[7] = tested on: Staphylococcus epidermidis; experiment: Antibacterial activity against methicillin-resistant, Linezolid non-susceptible coagulase-negative Staphylococcus epidermidis 345 after 50 passages by agar dilution method
In short: (§5)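 Daily serial passage for up to 50 days at 35°C for 24 h in 1 ml MHB. Each transfer used 10 µl from the tube nearest the MIC (1–2 dilutions below) with the same turbidity as the drug-free control. MICs were measured by agar dilution, with changes given as log2 steps.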

[8] = tested on: Staphylococcus epidermidis; experiment: Antibacterial activity against coagulase-negative Staphylococcus epidermidis 051 after 50 passages by agar dilution method; in short: as §2
[9] = tested on: Staphylococcus aureus; experiment: Antibacterial activity against methicillin-resistant Staphylococcus aureus ATCC 43300 after 50 passages by agar dilution method; conditions: ATCC43300; in short: as §2
[10] = tested on: Staphylococcus aureus; experiment: Antibacterial activity against methicillin-resistant Staphylococcus aureus 145 after 37 passages by agar dilution method; in short: as §2
[11] = tested on: Staphylococcus epidermidis; experiment: Antibacterial activity against coagulase-negative Staphylococcus epidermidis 345 after 10 passages in MBH without antibiotic by agar dilution method; in short: as §1
[12] = tested on: Staphylococcus aureus; experiment: Antibacterial activity against methicillin-susceptible Staphylococcus aureus ATCC 29213 by broth macrodilution method; conditions: ATCC29213
[13] = tested on: Staphylococcus epidermidis; experiment: Antibacterial activity against coagulase-negative Staphylococcus epidermidis 057 assessed as change in MIC by agar dilution method after serial passages in presence of antibiotic relative to control; in short: as §2
[14] = tested on: Staphylococcus epidermidis; experiment: Antibacterial activity against coagulase-negative Staphylococcus epidermidis 057 after 50 passages by agar dilution method; in short: as §2
[15] = tested on: Staphylococcus epidermidis; experiment: Antibacterial activity against methicillin-susceptible coagulase-negative Staphylococcus epidermidis 051 after 50 passages by agar dilution method; in short: as §5
[16] = tested on: Staphylococcus aureus; experiment: Antibacterial activity against Tmp-susceptible coagulase-negative Staphylococcus aureus by agar dilution method; in short: as §4
[17] = tested on: Staphylococcus aureus; experiment: Antibacterial activity against methicillin-resistant and vancomycin-resistant Staphylococcus aureus VRS1 by agar dilution method
In short: (§6)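 Agar dilution on Mueller-Hinton agar per CLSI guidelines. S. aureus ATCC 29213 and E. faecalis ATCC 29212 were run with each set, and test MICs were accepted only when the control strains fell within acceptable ranges.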

[18] = tested on: Staphylococcus epidermidis; experiment: Antibacterial activity against coagulase-negative Staphylococcus epidermidis 051 assessed as change in MIC by agar dilution method after serial passages in presence of antibiotic relative to control; in short: as §2
[19] = tested on: Staphylococcus aureus; experiment: Antibacterial activity against methicillin-resistant Staphylococcus aureus by agar dilution method; in short: as §6
[20] = tested on: Staphylococcus aureus; experiment: Antibacterial activity against vancomycin-resistant Staphylococcus aureus VRS1 by broth macrodilution method
In short: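 Michigan VRSA strain, one of 12 staphylococci later used in time-kill studies. MIC was determined by broth macrodilution and reported in μg/ml.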

[21] = tested on: Staphylococcus epidermidis; experiment: Antibacterial activity against coagulase-negative Staphylococcus epidermidis 051 assessed as change in MIC by agar dilution method after serial passages in the absence of antibiotic relative to control; in short: as §1
[22] = tested on: Staphylococcus aureus; experiment: Antibacterial activity against Tmp-resistant Staphylococcus aureus by agar dilution method; in short: as §4
[23] = tested on: Staphylococcus epidermidis; experiment: Antibacterial activity against methicillin-resistant, vancomycin-intermediate coagulase-negative Staphylococcus epidermidis 225 after 50 passages by agar dilution method; in short: as §3
[24] = tested on: Staphylococcus aureus; experiment: Antibacterial activity against Staphylococcus aureus 505 assessed as change in MIC by agar dilution method after serial passages in presence of antibiotic relative to control; in short: as §2
[25] = tested on: Staphylococcus aureus; experiment: Antibacterial activity against vancomycin-resistant Staphylococcus aureus VRS1 assessed as change in MIC by agar dilution method after serial passages in presence of antibiotic relative to control; in short: as §3
[26] = tested on: Staphylococcus epidermidis; experiment: Antibacterial activity against coagulase-negative Staphylococcus epidermidis 345 after 50 passages by agar dilution method; in short: as §2
[27] = tested on: Staphylococcus epidermidis; experiment: Antibacterial activity against coagulase-negative Staphylococcus epidermidis 345 by agar dilution method; in short: as §4
[28] = tested on: Staphylococcus aureus; experiment: Antibacterial activity against Staphylococcus aureus 145 after 37 passages by agar dilution method; in short: as §2
[29] = tested on: Staphylococcus epidermidis; experiment: Antibacterial activity against methicillin-resistant, vancomycin-intermediate coagulase-negative Staphylococcus epidermidis 225 after 38 passages by agar dilution method; in short: as §3
[30] = tested on: Staphylococcus aureus; experiment: Antibacterial activity against methicillin-resistant and vancomycin-resistant Staphylococcus aureus VRS1 after 20 passages by agar dilution method; in short: as §3
[31] = tested on: Staphylococcus epidermidis; experiment: Antibacterial activity against coagulase-negative Staphylococcus epidermidis 051 after 38 passages by agar dilution method; in short: as §2
[32] = tested on: Staphylococcus aureus; experiment: Antibacterial activity against vancomycin-resistant Staphylococcus aureus VRS1 after 20 passages by agar dilution method; in short: as §3
[33] = tested on: Staphylococcus aureus; experiment: Antibacterial activity against Staphylococcus aureus 145 after 47 passages by agar dilution method; in short: as §2
[34] = tested on: Staphylococcus aureus; experiment: Antibacterial activity against methicillin-resistant Staphylococcus aureus 145 after 47 passages by agar dilution method; in short: as §2
[35] = tested on: Staphylococcus epidermidis; experiment: Antibacterial activity against methicillin-susceptible coagulase-negative Staphylococcus epidermidis 051 after 38 passages by agar dilution method; in short: as §3
[36] = tested on: Staphylococcus epidermidis; experiment: Antibacterial activity against coagulase-negative Staphylococcus epidermidis 345 after 33 passages by agar dilution method; in short: as §2
[37] = tested on: Staphylococcus epidermidis; experiment: Antibacterial activity against methicillin-susceptible coagulase-negative Staphylococcus epidermidis 057 after 23 passages by agar dilution method; in short: as §3
[38] = tested on: Staphylococcus aureus; experiment: Antibacterial activity against methicillin-resistant Staphylococcus aureus 145 after 50 passages by agar dilution method; in short: as §2
[39] = tested on: Staphylococcus aureus; experiment: Antibacterial activity against vancomycin-resistant Staphylococcus aureus VRS1 after 25 passages by agar dilution method; in short: as §3
[40] = tested on: Staphylococcus epidermidis; experiment: Antibacterial activity against coagulase-negative Staphylococcus epidermidis 057 after 23 passages by agar dilution method; in short: as §2
[41] = tested on: Staphylococcus aureus; experiment: Antibacterial activity against Staphylococcus aureus 145 after 50 passages by agar dilution method; in short: as §2

SMILES | fold change (FC) [1] | fold change (FC) [2] | MIC [3] [µg/mL] | MIC50 [4] [µg/mL] | MIC90 [4] [µg/mL] | MIC [5] [µg/mL] | MIC [6] [µg/mL] | MIC [9] [µg/mL] | MIC [11] [µg/mL] | MIC [12] [µg/mL] | fold change (FC) [13] | MIC [16] [µg/mL] | MIC [17] [µg/mL] | fold change (FC) [18] | MIC50 [19] [µg/mL] | MIC90 [19] [µg/mL] | MIC [20] [µg/mL] | fold change (FC) [21] | MIC50 [22] [µg/mL] | MIC90 [22] [µg/mL] | other results
COc1ncc(C2c3ccccc3C=NN2C(=O)/C=C/c2cc(Cc3cnc(N)nc3N)cc(OC)c2OC)cn1 (centres undefined) | -3 | 7 | 8 (≈ 14.5 µM) | 0.03 (≈ 0.0543 µM) | 0.03 (≈ 0.0543 µM) | 0.008 (≈ 0.0145 µM) | 8 (≈ 14.5 µM) | 4 (≈ 7.24 µM) | 2 (≈ 3.62 µM) | 0.03 (≈ 0.0543 µM) | 4 | ≤ 0.008 | 0.5 (≈ 0.905 µM) | 8 | 0.03 (≈ 0.0543 µM) | 0.25 (≈ 0.452 µM) | 1 (≈ 1.81 µM) | -2 | 0.25 (≈ 0.452 µM) | 0.5 (≈ 0.905 µM) | MIC [7]: 16 µg/mL (≈ 29 µM); MIC [8]: 64 µg/mL (≈ 116 µM); MIC [10]: > 128 µg/mL; MIC [14]: 128 µg/mL (≈ 232 µM); MIC [15]: 64 µg/mL (≈ 116 µM); MIC [23]: 128 µg/mL (≈ 232 µM); fold change (FC) [24]: 6; fold change (FC) [25]: 9; MIC [26]: 16 µg/mL (≈ 29 µM); MIC [27]: 0.125 µg/mL (≈ 0.226 µM); MIC [28]: > 128 µg/mL
COc1cc(Cc2cnc(N)nc2N)cc(/C=C/C(=O)N2N=Cc3ccccc3C2c2cnc(N(C)C)nc2)c1OC (centres undefined) | -7 | 5 | 0.5 (≈ 0.884 µM) | 0.03 (≈ 0.053 µM) | 0.03 (≈ 0.053 µM) | 0.03 (≈ 0.053 µM) | 2 (≈ 3.54 µM) | 1 (≈ 1.77 µM) | 2 (≈ 3.54 µM) | 0.06 (≈ 0.106 µM) | 5 | ≤ 0.008 | 0.25 (≈ 0.442 µM) | 11 | 0.03 (≈ 0.053 µM) | 0.125 (≈ 0.221 µM) | 0.5 (≈ 0.884 µM) | -6 | 0.25 (≈ 0.442 µM) | 0.5 (≈ 0.884 µM) | MIC [29]: > 128 µg/mL; MIC [30]: > 128 µg/mL; MIC [31]: > 128 µg/mL; MIC [32]: > 128 µg/mL; MIC [33]: > 128 µg/mL; fold change (FC) [24]: 8; fold change (FC) [25]: 10; MIC [34]: > 128 µg/mL; MIC [35]: > 128 µg/mL; MIC [36]: > 128 µg/mL; MIC [27]: 0.06 µg/mL (≈ 0.106 µM)
COc1cc(Cc2cnc(N)nc2N)cc(/C=C/C(=O)N2N=Cc3ccccc3C2c2cnc(N3CCOCC3)nc2)c1OC (centres undefined) | -1 | 5 | 1 (≈ 1.65 µM) | 0.03 (≈ 0.0494 µM) | 0.06 (≈ 0.0987 µM) | 0.06 (≈ 0.0987 µM) | 2 (≈ 3.29 µM) | 2 (≈ 3.29 µM) | 2 (≈ 3.29 µM) | 0.06 (≈ 0.0987 µM) | 5 | ≤ 0.008 | 1 (≈ 1.65 µM) | 7 | 0.03 (≈ 0.0494 µM) | 0.25 (≈ 0.411 µM) | 1 (≈ 1.65 µM) | -6 | 0.25 (≈ 0.411 µM) | 0.5 (≈ 0.823 µM) | MIC [7]: 4 µg/mL (≈ 6.58 µM); MIC [37]: > 128 µg/mL; MIC [8]: 64 µg/mL (≈ 105 µM); MIC [38]: 128 µg/mL (≈ 211 µM); MIC [15]: 64 µg/mL (≈ 105 µM); MIC [39]: > 128 µg/mL; fold change (FC) [24]: 6; MIC [40]: > 128 µg/mL; fold change (FC) [25]: 8; MIC [41]: 128 µg/mL (≈ 211 µM); MIC [26]: 4 µg/mL (≈ 6.58 µM); MIC [27]: 0.06 µg/mL (≈ 0.0987 µM)
